Mot1-301 SUMO – SUMOylation pathway inhibition by Mot1-301 growth rescue; S. cerevisiae Mot1-301 growth rescue, ATP luminescence, 38.5C; percent above DMSO median, 100 means doubled; growth rescue, % at 18.8 µM; hit rate 1% among 320,000; AID 2716;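 active = every valid replicate shows activation above 250% relative to neutral control wells; inactive = the rest, any valid replicate at or below 250%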;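 note: OY570 slx delta 5 strain wells were the positive control but not used for scaling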
C2C12 statin – protects C2C12 myotubes from simvastatin toxicity; ATP luminescence, 48 h; scaled: DMSO 0, geranylgeraniol control 100; rescue of ATP level, % at 7.49 µM; hit rate 0.78% among 330,000;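 active = mean ATP rescue above about 67%, or every replicate alone reaching that limit, limit read from the data, passing the limit was not always enough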;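 note: myotubes were challenged with 10 µM simvastatin during compound exposure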
Cneo AK release – causes C. neoformans cell lysis; adenylate kinase release luminescence, 4 h; normalised: neutral wells 0, clomiphene wells 100; lysis activity, % at 15 µM; hit rate 0.2% among 360,000;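 active = mean lysis activity across replicates of at least 80%, whatever share of replicates individually reach that level; inactive = mean lysis activity below 80%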
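Material – Cryptococcus neoformans yeast cells · Quantity – 5 × 10^6 yeast cells/mL · Buffer or medium – YPD medium · Compound – single dose · Timing – 4 h static compound exposure, 37 °C, read 1 h post-reagent · Signal – adenylate kinase release luminescence · Read-out basis – lysis from increased AK signal · Benchmarks – Clomiphene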
Efflux pump mplx – blocks antifungal efflux pumps in multiplex yeast assay; hit rate 0.44% among 330,000; inhibition, % at 10 µM; S. cerevisiae Candida pump triplex, Nile Red efflux; AID 485275;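 active = plate passing quality check with inhibition over a set limit, or well fluorescence over plate mean plus 4 SD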;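 note: Nile Red retained in pooled yeast measured as flow cytometry median fluorescence; 0% = buffer negative control and 100% = Enniatin B positive control; higher means more Nile Red kept so more efflux inhibition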
Starred values were filed as active, the others as inactive; · = no result shown; + = active, no number; ! = a repeat was not active. Sampled rows, rich in hits. Any-hit rate of the full collection: about 1.8%.

SMILES	Mot1-301 SUMO	C2C12 statin	Cneo AK release	Efflux pump mplx
CCN(CC)CCNC(=O)c1c(O)c2cc(OC)c(OC)cc2[nH]c1=O	-3.4	·	-1.3	0.0
O=C(N/N=C\C=C\c1ccco1)c1cc(-c2ccc3ccccc3c2)n[nH]1	593.7*	·	·	0.4
CCCCN(C(=O)CCCc1nc2ccccc2c(=O)[nH]1)c1c(N)n(CC(C)C)c(=O)[nH]c1=O	0.0	0.5	3.2	0.3
Cc1cccc(Nc2nnc(-c3ccc(C(=O)N4C[C@H]5C[C@H](C4)c4cccc(=O)n4C5)cc3)c3ccccc23)c1	-9.5	113.5*	5.7	0.0
C[C@@H]1CCCCO[C@@H](CN(C)CC2CCCCC2)[C@@H](C)CN([C@@H](C)CO)C(=O)c2cc(NS(=O)(=O)c3ccccc3)ccc2O1	·	10.1	80.1*	·
C[C@H](CO)N1C[C@H](C)[C@H](CN(C)C(=O)Nc2ccc3c(c2)OCO3)Oc2ncc(-c3ccc(F)cc3)cc2C1=O	·	-6.9	90.8*	·
O=C(C/C=N/OCc1c(Cl)cccc1Cl)c1cnc(-c2ccccc2)s1	203.1	107.8*	1.3	0.2
NS(=O)(=O)c1ccc(-c2ccc(/C=N/NC(=O)c3ccc([N+](=O)[O-])cc3)o2)cc1	311.1*	-12.4	2.1	0.0
CC1CC(C)CN(CC(C)(C)NS(=O)(=O)c2ccc(Cl)cc2)C1 (stereo not given)	276.0*	10.7	-1.1	0.0
Cc1ccc(S(=O)(=O)NCC[C@H]2CC[C@H](NC(=O)NC(C)C)[C@H](CO)O2)cc1	·	0.7	-2.2	·
CC(C)C1N=C2c3ccccc3N=C(SCC#N)N2C1=O (stereo not given)	0.6	-4.3	-0.8	-0.1
C[C@H](CO)N1C[C@H](C)[C@@H](CN(C)Cc2ccc(-c3ccccc3)cc2)Oc2ccc(NC(=O)Nc3ccc(C(F)(F)F)cc3)cc2C1=O	·	·	98.7*	·
CC(C)CNC(=O)CN(C1CCCCC1)S(=O)(=O)c1ccccc1	-4.6	102.1*	-0.4	0.0
CC(C)(C)c1ccc(Cn2nnc3c(=O)[nH]c(C4CCN(C(=O)Cc5cccs5)CC4)nc32)cc1	11.7	112.3*	4.4	0.1
C[C@@H]1CN([C@H](C)CO)C(=O)c2cccc(NC(=O)c3ccc(-c4nccs4)cc3)c2O[C@@H]1CN(C)C(=O)Nc1cccc2ccccc12	·	79.9*	15.2	·
CCOc1ccccc1N1CCN(C(=O)c2ccc(Cl)c(S(=O)(=O)N3CCCCC3)c2)CC1	·	20.5	2.3	·
CC(=O)c1ccc(-n2c(-c3cc(-c4ccco4)[nH]n3)n[nH]c2=S)cc1	0.0	83.7*	2.5	-0.1
CCc1nc2c(OCc3ccc(OC)cc3)cccn2c1N(C)C(=O)C(C)C	·	-1.9	0.0	·
COc1cc(OC)c(OC)cc1C#N	689.2*	3.7	-0.5	0.1
COCCNC(=O)C(c1ccncc1)N(C(=O)c1sc(C)nc1C)c1cccc(C)c1 (stereo not given)	+	·	·	0.1
CCNc1ccc(Br)cc(C(=O)/C=C/c2ccc(Cl)cc2Cl)c1=O	-9.2	82.3*	-3.7	0.0
C[C@@H]1CN([C@H](C)CO)C(=O)c2cccc(NS(=O)(=O)c3ccccc3)c2O[C@H]1CN(C)C(=O)Nc1ccc2c(c1)OCO2	·	4.6	3.0	·
Cc1ccc(S(=O)(=O)N(CC(=O)NCc2ccco2)Cc2ccc(F)cc2)cc1	-0.1	0.8	2.2	0.1
COC(=O)Cc1csc(Nc2ccccc2)n1	-9.9	·	·	0.3
CCOC(=O)Cc1csc(NC(=O)c2ccco2)n1	-6.1	30.9	4.5	-0.3
SMILES	Mot1-301 SUMO	C2C12 statin	Cneo AK release	Efflux pump mplx
C[C@@H]1CCCCO[C@H](CN(C)C(=O)c2ccccc2)[C@@H](C)CN([C@@H](C)CO)C(=O)c2cc(NC(=O)c3ccccc3)ccc2O1	·	·	96.4*	·
CCCNC(=O)Nc1ccc2c(c1)OC[C@@H](C)N(C(=O)C1CCC1)C[C@@H](C)[C@H](OC)CN(C)C2=O	·	12.0	0.8	·
C[C@@H]1CN([C@@H](C)CO)C(=O)c2cc(-c3ccc(C#N)cc3)cnc2O[C@@H]1CN(C)C(=O)Nc1ccc(F)cc1	·	-0.4	91.7*	·
COc1ccc(C2CC(=O)C(C=NCCN3CCOCC3)=C(O)C2)cc1 (stereo not given)	13.9	125.9*	-0.3	-0.1
COc1ccc(OC)c(S(=O)(=O)Nc2ccc3oc(C)c(C(C)=O)c3c2)c1	-11.2	3.9	6.3	-0.1
OC(c1cccc(OCc2ccccc2)c1)c1nnc(-c2ccccc2)o1 (stereo not given)	·	145.8*	-2.0	0.1
O=c1c2ccccc2nc(-c2ccc(Cl)cc2Cl)n1CCCn1ccnc1	-16.6	99.6*	-1.2	0.0
CC(=O)NN1C(=O)/C(=C\c2ccc(O)cc2)SC1=S	37.6	-2.5	-0.3	0.0
O=C1CC(N2CCOCC2)C(=O)N1c1cc(Cl)cc(Cl)c1 (stereo not given)	218.9	·	-0.5	-0.2
O=C(Cc1cccc(Cl)c1)Nc1ccc(Br)cc1	-3.2	·	·	0.1
CC1Cc2cc(S(=O)(=O)N3CCN(c4ccccc4F)CC3)ccc2N1C(=O)C1CC1 (stereo not given)	2.5	6.5	8.5	0.1
O=C(C[C@H]1C[C@@H]2c3cc(NC(=O)NC4CCCCC4)ccc3O[C@@H]2[C@H](CO)O1)NCC1CC1	·	4.2	3.7	·
COc1ccc(CC(=O)NC(CC(=O)O)c2cccc([N+](=O)[O-])c2)cc1 (stereo not given)	-10.6	121.9*	0.2	-0.3
CN1C(=O)c2cc(NS(C)(=O)=O)ccc2OC[C@@H]2O[C@@H](CC(=O)O)CC[C@@H]21	·	-66.1	89.9*	·
COc1ccccc1NC(=O)N[C@@H]1CC[C@@H](CCn2cc(C3(O)CCCC3)nn2)O[C@@H]1CO	·	10.6	-0.3	·
CCOC(=O)[C@@H]1[C@H]2COc3cc(OC)ccc3[C@@H]2N2C(=O)N(c3ccc(C(F)(F)F)cc3)C(=O)[C@@]12C	21.6	4.7	-2.6	0.0
O=C(O)CN1C(=O)/C(=C\c2cccc(OC(=O)c3ccco3)c2)SC1=S	416.8*	24.5	-0.8	0.3
O=C(O)c1cccc(Nc2c([N+](=O)[O-])c(=O)oc3ccccc23)c1	-22.5	5.8	5.0	-0.2
Cc1cc2c(cc1C)CSC(c1ccccc1O)SC2	272.6*	15.0	-3.8	0.0
CCCc1ccc(C(=O)NNc2ccc(F)cc2)cc1	288.6*	·	1.3	0.1
CCCCCCCCCn1c2c(c(=N)c3c1CCC3)CCC2	483.1*	·	-1.4	0.3
CCCCc1nnc(NC(=O)C2=COCCO2)s1	-0.4	-4.8	-3.2	1.2
C[C@H](CO)N1C[C@H](C)[C@H](CN(C)C(=O)c2ccccc2)Oc2ncc(C#CC3CC3)cc2C1=O	·	-0.2	8.6	·

Screening data (PubChem)
